Positions count from the first letter of the chain named.
Assays:
Pce1 G276R = target: T1, Pce1 G276R (Schizosaccharomyces pombe, UniProt P40997, G276R); test: Fluorescence polarization binding of Spt5 CTD-; parameters: species or system S. pombe
T1 sequence (P40997 1-402 G276R): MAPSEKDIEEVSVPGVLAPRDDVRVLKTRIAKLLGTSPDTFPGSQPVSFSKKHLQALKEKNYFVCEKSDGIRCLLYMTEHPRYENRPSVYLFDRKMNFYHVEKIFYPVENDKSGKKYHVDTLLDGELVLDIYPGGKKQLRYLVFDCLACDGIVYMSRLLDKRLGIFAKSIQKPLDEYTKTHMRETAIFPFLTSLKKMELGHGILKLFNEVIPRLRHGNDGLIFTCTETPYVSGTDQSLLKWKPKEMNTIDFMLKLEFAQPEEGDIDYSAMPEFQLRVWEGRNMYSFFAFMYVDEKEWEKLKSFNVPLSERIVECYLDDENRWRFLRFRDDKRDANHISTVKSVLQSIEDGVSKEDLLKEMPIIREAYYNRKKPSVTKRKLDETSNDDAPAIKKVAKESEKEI
Summary of the method: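 Tag-free Pce1–GMP (His6Smt3 fusion made in E. coli, Ulp1-cleaved, gel-filtered, then guanylylated with 1 mM GTP/5 mM MgCl2 for 30 min on ice) was titrated against BODIPY-FL-N(Cys)-Spt5-(801–898) in 20 mM Tris-HCl, 4 mM DTT. Incubation was 15 min on ice. Read-out was polarization at ex 485/em 538 nm. Kd came from single-site fits, using a receptor-depletion model where half-saturation approached the ligand concentration.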

Pce1 [1] = conditions: His tag affinity chromatography assay; ref Pei and Shuman 2002; cited from earlier work
Pce1 [2] = target: T2, Pce1 (Schizosaccharomyces pombe, UniProt P40997); test: Competition between labeled and unlabeled Spt5 CTD-; format: binding, S. pombe; conditions: 1 μM Pce1 preincubated with untagged Spt5 CTD-(801–898) 15 min on ice, then 0.3 μM BODIPY-FL-Spt5 CTD-(801–898); pH 8.0; three independent experiments ± SEM
T2 sequence (P40997 1-402): T1 sequence (P40997 1-402 G276R) with R276G

[3] = target: T3, BODIPY-FL-N(Cys)-Spt5-(801–898) (S. pombe) (UniProt O13936); test: fluorescence polarisation
T3 sequence (O13936 801-898, looked up): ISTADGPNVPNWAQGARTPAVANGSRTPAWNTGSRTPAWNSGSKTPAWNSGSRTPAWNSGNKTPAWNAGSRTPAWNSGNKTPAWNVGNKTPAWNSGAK

B1: BODIPY-FL-Spt5 CTD-(801–898): N(Cys)-Spt5-(801–898) labeled with BODIPY-FL at the N terminus via maleimide chemistry (protein, UniProt O13936 801-898, looked up, fragment)
chain: T3 sequence (O13936 801-898, looked up)
modifications: N-terminal Cys, BODIPY-FL label
decrement in binding affinity (Pce1 G276R; Pce1-G276R vs wild-type Pce1): 24 fold
Kd (Pce1 G276R; Pce1 G276R, 300 nM labeled ligand, pH 8.0, 50 mM NaCl, read at 23°C, triplicate): 28.8 ± 4.3 µM

B2: Spt5 CTD composed of 10 nonamer repeats: Spt5 CTD composed of 10 nonamer repeats (protein, UniProt O13936 801-898, looked up, fragment)
chain: T3 sequence (O13936 801-898, looked up)
Pce1 binding to Spt5 CTD, dependence on number of nonamer repeats (Pce1 [1]): bound well

B3: Spt5-(801–898): purified recombinant Spt5-(801–898), composed of 10 nonamer repeats (protein, UniProt O13936 801-898, looked up, fragment)
chain: T3 sequence (O13936 801-898, looked up)
Ki (Pce1 [2]): 0.61 ± 0.2 µM

B4: Schizosaccharomyces pombe RNA guanylyltransferase (GTase) Pce1, wild type, as the covalent Pce1–GMP intermediate (enzyme)
chain: SMAPSEKDIEEVSVPGVLAPRDDVRVLKTRIAKLLGTSPDTFPGSQPVSFSKKHLQALKEKNYFVCEKSDGIRCLLYMTEHPRYENRPSVYLFDRKMNFYHVEKIFYPVENDKSGKKYHVDTLLDGELVLDIYPGGKKQLRYLVFDCLACDGIVYMSRLLDKRLGIFAKSIQKPLDEYTKTHMRETAIFPFLTSLKKMELGHGILKLFNEVIPRLRHGNDGLIFTCTETPYVSGTDQSLLKWKPKEMNTIDFMLKLEFAQPEEGDIDYSAMPEFQLGVWEGRNMYSFFAFMYVDEKEWEKLKSFNVPLSERIVECYLDDENRWRFLRFRDDKRDANHISTVKSVLQSIEDGVSKEDLLKEMPIIREAYYNRKKPSVTKRKLDETSNDDAPAIKKVAKESEKEI
modifications: Lys67 covalently guanylylated (lysyl-Nζ-GMP)
Kd [3]: 1.19 µM

B5: Pce1-G276R (enzyme)
chain: B4 chain with G277R
modifications: guanylylated in vitro (Pce1–GMP)
Kd [3]: 28.8 µM

Reference: PMC4066402 (Genes & Development, 2014)
